The list is not random: actives were taken first. Their share in the collection is about 2.1%.
SUMO1 PPI mod – alters human SUMO1 binding to SIM partners. SUMO1 binding to a labelled peptide, TR-FRET, 1 h. 0.33% of 360,000 active. AID 602429. inhibition, % at 20 µM; in the data active = inhibition above about 37%
Target sequence (P63165 whole entry, looked up): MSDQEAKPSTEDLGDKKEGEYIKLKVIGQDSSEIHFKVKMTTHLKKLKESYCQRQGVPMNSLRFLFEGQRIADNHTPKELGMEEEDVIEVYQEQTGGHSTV
LMPTP block – LMPTP (human) inhibition; AID 651560; 0.22% of 360,000 active; recombinant LMPTP-A, OMFP fluorogenic substrate, fluorescence intensity; inhibition, % at 20 µM; P24666;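 active = compounds that cut the enzyme signal by at least half of the control window in the single-dose screen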;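 also: plate controls were DMSO wells with enzyme plus substrate for no effect and substrate without enzyme for full effect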
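Test system – LMPTP-A enzyme · Amount – LMPTP-A at 0.625 nM final in the reaction · Buffer or medium – Bis-Tris pH 6.0, DTT, detergent · Reagent – OMFP 400 µM · Doses – single 20 µM dose · Schedule – reaction 50 min, room temperature, dark · Detection – fluorescence intensity of OMFP turnover product · Evaluation – percent inhibition versus substrate-only and uninhibited controls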
GRK2 inh – inhibitors of human GRK2 displacing RNA aptamer | inhibition of aptamer binding, % at 10 µM | bead flow cytometry, FAM-aptamer displacement from GRK2 | 0.59% of 330,000 active | P25098;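 active = inhibition of aptamer binding above 40%, roughly 3 SD of noise, on plates passing a quality check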;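 also: median bead fluorescence of bound FAM aptamer so fluorescent compounds give negative values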
Scp1 inh – inhibitors of human Scp-1 phosphatase | Q9GZU7 | Recombinant Scp1, phosphopeptide, malachite green phosphate absorbance | inhibition, % at 20 µM | 0.88% of 340,000 active | AID 493091;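 active = inhibition above about 50% at 20 µM, limit read from the data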;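 also: plate controls were DMSO wells with enzyme for no effect and wells lacking enzyme for full effect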
Target sequence (Q9GZU7 76-261 limits assumed): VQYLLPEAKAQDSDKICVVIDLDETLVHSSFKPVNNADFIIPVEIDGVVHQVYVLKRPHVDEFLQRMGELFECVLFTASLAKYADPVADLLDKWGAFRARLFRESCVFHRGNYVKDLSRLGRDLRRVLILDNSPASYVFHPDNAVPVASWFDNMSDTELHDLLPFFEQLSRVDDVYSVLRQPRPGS
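Incubation: 45 min enzyme reaction at room temperature / System: truncated SCP-1 phosphatase (76-261aa) / Reagent: Phospho 17-mer peptide substrate / Buffer or medium: Acidic Tris acetate buffer with magnesium and detergent / Signal: absorbance at 630 nm / Doses: one concentration, 20 µM, with 1.0% DMSO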
DNMT1 block – DNMT1 (human) enzyme inhibition; P26358; DNMT1 molecular beacon, Hinp1I cleavage, fluorescence; inhibition (reported as % activation of signal), % at 10 µM; 0.83% of 360,000 active; in the data active = inhibition above about 50%
STEP inh – blocks human striatal-enriched tyrosine phosphatase. AID 588621. P54829. 0.25% of 360,000 active. recombinant STEP, OMFP fluorogenic substrate, fluorescence. inhibition, % at 20 µM;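 active = inhibition at 20 µM, scaled per plate between control wells, above about 37%, limit read from the data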;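 also: 0% = DMSO with enzyme and substrate and 100% = substrate only without enzyme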
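material = STEP tyrosine phosphatase | reagent = fluorogenic phosphatase substrate OMFP at 25 µM final | doses = single compound dose of 20 µM, 1% DMSO final | schedule = 20 min reaction, room temperature, in the dark | measured by = fluorescence, 480/540 nm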
STEP conf – STEP (human) phosphatase inhibition, single concentration confirmation; 32% of 520 active; recombinant STEP, OMFP fluorogenic substrate, fluorescence; inhibition, % at 20 µM; shares compounds with STEP inh; call rule not given here;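 also: 0% = enzyme with substrate plus DMSO and 100% = substrate without enzyme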
Active calls of the source: *; . = no result shown.

SMILES	SUMO1 PPI mod	LMPTP block	GRK2 inh	Scp1 inh	DNMT1 block	STEP inh	STEP conf
NC(=NCc1ccc2c(c1)OCO2)NC(=O)c1ccccc1	12	22	.	15	-8	70*	35*
O=C(Nc1ccc(C(=O)N2CCCCC2)cc1)c1cccs1	-17	2	2	-7	7	68*	4
OCCN1CCN(C(=S)c2ccc(Cl)cc2)CC1	-1	1	0	1	1	70*	13
COc1ccc(NC(=S)N(CCCN2CCC(C)CC2)Cc2cccs2)cc1Cl	-2	0	0	-4	-3	56*	27*
S=C(Nc1ccccc1Cl)NC1CCC(NC(=S)Nc2ccccc2Cl)CC1 (stereo not given)	2	-3	0	-5	20	44*	4
CCN(CC)C(=O)C1=C(C)N(Cc2ccc(F)cc2)C(=O)C(CC(=O)NCC2CCCCC2)C1 (stereo not given)	4	1	.	.	-1	3	.
COc1ccc(CNC(=O)C(C)OC(=O)C23CC4CC(CC(O)(C4)C2)C3)cc1 (stereo not given)	2	-1	0	-5	0	97*	-3
O=C(CC(=O)c1cccc([N+](=O)[O-])c1)Nc1ccccc1Cl	-12	-2	2	-7	-4	120*	0
O=C1C=C(OCCCl)CC(c2cccc(Cl)c2)O1 (stereo not given)	3	0	.	.	.	.	.
CCN1CCN(C(=S)c2ccc(Cl)c(Cl)c2)CC1	1	-1	5	-9	2	91*	51*
CN(CCc1ccccc1)C(=O)c1[nH]c(C(F)(F)F)nc1-c1ccccc1	8	-2	.	.	-3	-1	.
CC(=O)Nc1ccc(NC(=O)CCCc2c[nH]c3ccccc23)cc1	1	0	3	-3	-5	0	.
COc1ccc(-c2csc3nc(-c4cccnc4)nc(N4CCC(C(N)=O)CC4)c23)cc1OC	-9	1	0	0	-20	50*	29
COc1ccc(COc2ccsc2C(=O)Nc2ccc(Cl)c(Cl)c2)cc1	0	21	0	42	47	55*	14
COc1cc(NC(=S)NCCCN2CCOCC2)c(OC)cc1Cl	4	-4	0	-4	0	-1	.
C(=N\Nc1nc2ccccc2[nH]1)/c1ccncc1	-10	2	0	-3	0	0	.
CCOc1ccc(NC(=O)CNC(=O)c2ccc(OC)cc2)cc1	-3	-2	2	-3	0	-3	.
O=C(/C=C/c1ccccc1)NC(=S)Nc1ccccc1	-1	-1	0	3	2	2	.
Cc1sc2nc(CSC(C)C(=O)Nc3ccc(Cl)cn3)[nH]c(=O)c2c1C (stereo not given)	6	-2	0	2	2	79*	60*
O=C(NCC(=O)N1CCN(Cc2ccccc2)CC1)c1ccc(Br)o1	3	-1	3	-4	1	-3	.
Cc1ccc(S(=O)(=O)N2CCN(C(=O)C(O)c3ccccc3)CC2)cc1 (stereo not given)	4	-2	.	.	.	.	.
COc1ccc(C(=O)Oc2ccc3ccc(=O)oc3c2)cc1	-5	37	0	9	4	74*	-8
COc1cc2c(cc1OC)C(C(=O)O)C(c1ccc(C)o1)N(C)C2=O (stereo not given)	2	0	0	-4	-1	56*	12
Cc1ccc(-c2nc3ncccc3o2)cc1NC(=O)CC(C)C	3	13	0	3	2	85*	9.9*
O=C(NCc1ccco1)C1Cc2ccccc2CN1C(=O)c1ccco1 (stereo not given)	3	3	0	36	4	-1	.
COc1cc(/C=C2/SC(=S)N(CC(=O)O)C2=O)ccc1OCC(=O)Nc1ccc(C)c(C)c1	11	-1	0	.	1	91*	56*
